{"source": "ChEMBL document CHEMBL1629441", "about": "“Synthesis, in vitro and in vivo biological evaluation, and comprehensive understanding of structure-activity relationships of dipeptidyl boronic acid proteasome inhibitors constructed from β-amino acids” (J Med Chem, 2010)", "key": {"[1]": {"experiment": "Inhibition of human 20S proteasome chymotrypsin-like activity by fluorimetric assay", "details": "read-out: IC50", "procedure,_shortened": "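Human 20S proteasome preincubated with test compound, then Suc-Leu-Leu-Val-Tyr-AMC hydrolysis monitored 1 h at 37 °C by fluorescence (excitation 360 nm, 465 nm). Buffer pH 7.5: 20 mM Tris, 1 mM DTT, 10% glycerol, 0.02% (w/v) SDS; DMSO 3% (v/v) final. IC50 from five concentrations, each in duplicate; bortezomib standard.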"}, "[2]": {"experiment": "Cmax in Sprague-Dawley rat at 1 mg/kg, iv", "format": "ADME, organism-based", "design": "dose 1 mg/kg, route intravenous", "details": "in vivo", "procedure,_shortened": "(§1)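 Male SD rats given single 1.0 mg/kg iv bolus of solution (0.5 mg/mL) in 1% ethanol, 1% Tween80, 98% buffered saline. Heparinized blood samples (n = 4) centrifuged 4000 rpm, 5 min, 4 °C; plasma concentrations used to derive PK parameters.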"}, "[3]": {"experiment": "Terminal half life in Sprague-Dawley rat at 1 mg/kg, iv", "format": "ADME, organism-based", "design": "dose 1 mg/kg, route intravenous", "details": "in vivo", "procedure,_shortened": "as §1"}, "A549": {"tested_on": "A549", "experiment": "Cytotoxicity against human A549 cells after 72 hrs by MTT assay", "format": "functional, cell-based", "details": "A549, 72 h", "procedure,_shortened": "(§2)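 MTT growth assay: 3000 cells per well seeded, after 24 h exposed to 10 drug concentrations for 72 h, then MTT (5 mg/mL stock) 4 h at 37 °C. Formazan dissolved in DMSO, absorbance at 540 nm. Points in triplicate; IC50 is mean of at least three independent determinations. Cells grown at 37 °C, 5% CO2 with FBS.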"}, "[4]": {"experiment": "Tmax in Sprague-Dawley rat at 1 mg/kg, iv", "format": "ADME, organism-based", "design": "dose 1 mg/kg, route intravenous", "details": "in vivo", "procedure,_shortened": "as §1"}, "[5]": {"experiment": "Cytotoxicity against human RPMI18226 cells after 72 hrs by MTT assay", "format": "functional, cell-based", "details": "RPMI18226, 72 h", "procedure,_shortened": "as §2"}, "[6]": {"experiment": "Systemic clearance in Sprague-Dawley rat at 1 mg/kg, iv", "format": "ADME, organism-based", "design": "dose 1 mg/kg, route intravenous", "details": "in vivo", "procedure,_shortened": "as §1"}, "Rattus norvegicus [7]": {"tested_on": "Rattus norvegicus", "experiment": "Toxicity in Sprague-Dawley rat assessed as incidence of mortality at 1 mg/kg, ig after 10 hrs", "format": "organism-based", "design": "dose 1 mg/kg, route intragastric", "details": "in vivo, po", "procedure,_shortened": "(§3)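 Male SD rats dosed once at 1.0 mg/kg, iv bolus or intragastric, during the PK study. Dosing solution 0.5 mg/mL in 1% ethanol, 1% Tween80, 98% buffered saline. Animals observed for death and toxic reactions over 10 h. n = 4 per PK group.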"}, "[8]": {"experiment": "Mean residence time (0-t) in Sprague-Dawley rat at 1 mg/kg, iv", "format": "ADME, organism-based", "design": "dose 1 mg/kg, route intravenous", "details": "in vivo", "procedure,_shortened": "as §1"}, "PC-3": {"tested_on": "PC-3", "experiment": "Cytotoxicity against human PC3 cells after 72 hrs by MTT assay", "format": "functional, cell-based", "details": "PC-3, 72 h", "procedure,_shortened": "as §2"}, "SK-OV-3": {"tested_on": "SK-OV-3", "experiment": "Cytotoxicity against human SKOV3 cells after 72 hrs by MTT assay", "format": "functional, cell-based", "details": "SK-OV-3, 72 h", "procedure,_shortened": "as §2"}, "HepG2": {"tested_on": "HepG2", "experiment": "Cytotoxicity against human HepG2 cells after 72 hrs by MTT assay", "format": "functional, cell-based", "details": "HepG2, 72 h", "procedure,_shortened": "as §2"}, "SW480": {"tested_on": "SW480", "experiment": "Cytotoxicity against human SW480 cells after 72 hrs by MTT assay", "format": "functional, cell-based", "details": "SW480, 72 h", "procedure,_shortened": "as §2"}, "HL-60": {"tested_on": "HL-60", "experiment": "Cytotoxicity against human HL60 cells after 72 hrs by MTT assay", "format": "functional, cell-based", "details": "HL-60, 72 h", "procedure,_shortened": "as §2"}, "BXPC-3": {"tested_on": "BXPC-3", "experiment": "Cytotoxicity against human BxPC3 cells after 72 hrs by MTT assay", "format": "functional, cell-based", "details": "BXPC-3, 72 h", "procedure,_shortened": "as §2"}, "[9]": {"experiment": "Apparent volume of distribution in Sprague-Dawley rat at 1 mg/kg, iv", "format": "ADME, organism-based", "design": "dose 1 mg/kg, route intravenous", "details": "in vivo, read-out: Vz", "procedure,_shortened": "as §1"}, "[10]": {"experiment": "AUC (0-t) in Sprague-Dawley rat at 1 mg/kg, iv", "format": "ADME, organism-based", "design": "dose 1 mg/kg, route intravenous", "details": "plasma", "procedure,_shortened": "as §1"}, "Rattus norvegicus [11]": {"tested_on": "Rattus norvegicus", "experiment": "Toxicity in Sprague-Dawley rat assessed as incidence of mortality at 1 mg/kg, iv after 10 hrs", "format": "organism-based", "design": "dose 1 mg/kg, route intravenous", "details": "in vivo", "procedure,_shortened": "as §3"}}}
{"smiles": "CC(C)C[C@H](NC(=O)CC(NC(=O)c1ccc2ccccc2c1)c1cccc(F)c1)B(O)O", "note": "(stereo partly drawn)", "values": [{"measurement": "IC50", "setting": "[1]", "result": 3.01, "unit": "nM"}, {"measurement": "Cmax", "setting": "[2]", "result": 5790, "unit": "ng/mL"}, {"measurement": "half-life", "setting": "[3]", "result": 4.5, "unit": "h"}, {"measurement": "IC50", "setting": "A549", "result": 2020, "unit": "nM"}, {"measurement": "Tmax", "setting": "[4]", "result": 1.8, "unit": "min"}, {"measurement": "IC50", "setting": "[5]", "result": 330, "unit": "nM"}, {"measurement": "clearance", "setting": "[6]", "result": 9.6, "unit": "mL/min/kg"}, {"measurement": "Activity", "setting": "Rattus norvegicus [7]", "result": "Non-toxic"}, {"measurement": "MRT last", "setting": "[8]", "result": 1.4, "unit": "h"}, {"measurement": "IC50", "setting": "PC-3", "result": 2990, "unit": "nM"}, {"measurement": "IC50", "setting": "SK-OV-3", "result": 8770, "unit": "nM"}, {"measurement": "IC50", "setting": "HepG2", "result": 6990, "unit": "nM"}, {"measurement": "IC50", "setting": "SW480", "result": 2380, "unit": "nM"}, {"measurement": "IC50", "setting": "HL-60", "result": 530, "unit": "nM"}, {"measurement": "IC50", "setting": "BXPC-3", "result": 3540, "unit": "nM"}, {"measurement": "Vd", "setting": "[9]", "result": 3.9, "unit": "L/kg"}, {"measurement": "AUC(0-t)", "setting": "[10]", "result": 1710, "unit": "ng·h/mL"}, {"measurement": "Activity", "setting": "Rattus norvegicus [11]", "result": "Non-toxic"}]}
